Drawing on ChEMBL document CHEMBL1135437, “Novel, non-acylguanidine-type Na(+)/H(+) exchanger inhibitors: synthesis and pharmacology of 5-tetrahydroquinolinylidene aminoguanidine derivatives” (J Med Chem, 2002), this text covers Inhibition and IC50 for seven molecules.

A short description of assay [1]: In vitro inhibition of acid induced swelling in rat platelets by 50% as a measure of NHE inhibition. Type of assay: functional. The method in brief: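 Platelet-rich plasma from male Wistar rats (13–15 weeks), diluted in saline to 40 × 10^4/µL. Compound in DMSO added 3 min before sodium propionate buffer (135 mM, pH 6.7, 37 °C), final DMSO 1%. Swelling read as the change in 550 nm light transmission 1 min later, corrected with platelet-poor plasma. 100% inhibition defined by vehicle vs HOE-642 (10^-5 M). IC50 from triplicate experiments.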

The nature of assay [2]: in vitro inhibition against NHE to inhibit the acid induced swelling in human platelets by 50%. Format: functional. Put shortly:
(§1)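 Platelet-rich plasma from forearm-vein blood of normal adult men, adjusted to 10 × 10^4/µL. Compound in DMSO added 3 min before sodium propionate buffer (135 mM, pH 6.7, 37 °C), final DMSO 1%. Light transmission at 550 nm recorded; maximum upstroke velocity in the first minute used. 100% inhibition defined by vehicle vs HOE-642 (10^-5 M). IC50 = 50% inhibition of swelling; triplicate experiments.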

Assay [3] relates to Rattus norvegicus. As to the kind of experiment: In vivo inhibitory effect on the Myocardial Infarct size of Ischemia-Reperfusion Injury model of rat. Administered intravenously 5 min before occlusion. Type of assay: functional, Myocardium. The method in brief: (§2)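 Male Wistar rats (11–12 weeks), anesthetized; left coronary artery occluded 1 h, then reperfused 24 h. Dose 0.1 or 0.3 mg/kg iv, 5 min before occlusion. Area at risk stained with 1% Evans blue; six left-ventricle slices stained with 1% TTC, 37 °C, 10 min. Infarct size expressed as % of area at risk by weight. n = 5–7.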

Assay [4] has as its system Rattus norvegicus. Nature of the assay: In vivo inhibitory effect on the myocardial infarct size of ischemia-reperfusion injury model of rat. Administered intravenously 5 min before occlusion. Type of assay: functional, Myocardium. The method in brief:
as §2

Assay [5] is described as follows: In vitro inhibition against Na+/H+ exchanger(NHE) by measuring its ability to inhibit the acid induced swelling in human platelets by 50%. Format: functional. The method in brief: as §1
The test system of assay [6] is Rattus norvegicus. Nature of the assay: In vivo inhibitory effect on the myocardial infarct size of ischemia-reperfusion injury model of rat administered intravenously 5 min before occlusion. Type of assay: functional, Myocardium. The method in brief:
as §2

For assay [7], the system named is Rattus norvegicus. As to the kind of experiment: In vivo inhibitory effect on the Myocardial Infarct size of Ischemia-Reperfusion Injury model of rat. Administered intravenously […]. Type of assay: functional, Myocardium. The following applies: in the assay text read “5 min before” for “2 hr before”.

The term Inhibition denotes how much of the control response was suppressed. Read a high Inhibition as a strong effect. In turn, `Cc1ccnc2c1/C(=N/N=C(N)N)CC(c1ccncc1)C2.Cl.Cl` (stereo unspecified) displayed an Inhibition in assay [1] of 25%.

Usually IC50 stands for the concentration that gives 50% inhibition. Consider `CS(=O)(=O)O.CS(=O)(=O)O.Cc1ccnc2c1/C(=N/N=C(N)N)C[C@H](c1cc(Cl)sc1Cl)C2`, for which, in assay [2], the IC50 was 7 nM. Also, in assay [3], the Inhibition stood at 43%.

In assay [2], `CS(=O)(=O)O.CS(=O)(=O)O.Cc1ccnc2c1/C(=N/N=C(N)N)C[C@H](c1ccccc1Cl)C2` displayed an IC50 of 9 nM. In assay [4], this molecule had an Inhibition of 44%.

In turn, `Cc1ccnc2c1/C(=N/N=C(N)N)CC(c1ccccn1)C2.Cl.Cl` (stereo unspecified) displayed an Inhibition in assay [1] of 23%.

Regarding `CC(C)c1ccc(C(=O)N=C(N)N)cc1S(C)(=O)=O` [CARIPORIDE], the concentration for half-maximal inhibition (IC50) in assay [5] came out at 210 nM. The Inhibition in assay [6] is 28%.

Regarding `CS(=O)(=O)O.CS(=O)(=O)O.Cc1ccc(F)cc1[C@H]1C/C(=N\N=C(N)N)c2c(C)ccnc2C1`, 13 nM corresponded to half-maximal inhibition in assay [2] (IC50). Also, the Inhibition in assay [7] is 33%.

For the molecule `Cc1ccnc2c1/C(=N/N=C(N)N)CC(c1c(Cl)cccc1Cl)C2.Cl.Cl` (stereo unspecified), the Inhibition in assay [1] came to 23%.
